Measurements from ChEMBL document CHEMBL5344483, “Design and synthesis of novel chloropyridazine hybrids as promising anticancer agents acting by apoptosis induction and PARP-1 inhibition through a molecular hybridization strategy” (RSC Med Chem, 2024).
Calls of active or inactive are those of the source. The rule behind the calls is not given here.

Assays:
[1] = Cytotoxicity against human HSF (VGS) cells assessed as growth inhibition at 100 microg/mL by SRB assay relative to control; type: toxicity, cell-based; conditions: at 100 µg/mL, read-out: GI
MCF7 = assay: Anticancer activity against human MCF7 cells assessed as growth inhibition at 100 microg/mL by SRB assay relative to control; type: functional; conditions: read-out: GI
In short: (§1)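 Cells seeded at 3×10^3 per well and allowed to attach for 24 h. Treated with 100 µg/mL compound for 48 h, triplicate wells, with a 1% v/v DMSO vehicle control. Fixed in 20% TCA, stained with 0.4% SRB, and OD read at 570 nm. Survival fraction is treated OD/control OD.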

FaDu [2] = assay: Anticancer activity against human FaDu cells assessed as growth inhibition at 100 microg/mL by SRB assay relative to control; type: functional; conditions: read-out: GI; in short: as §1
MDA-MB-231 = assay: Antiproliferative activity against human MDA-MB-231 cells assessed as reduction in cell growth by coomassie Brilliant Blue staining based analysis; type: functional
MDA-MB-468 [3] = assay: Cytotoxicity against human MDA-MB-468 cells by SRB assay; type: functional, cell-based
In short: (§2)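 Cells seeded at 3×10^3 per well and allowed to attach for 24 h. Exposed to […], 12.5, 25 and 50 µg/mL for 48 h, triplicate wells per concentration, with a 1% v/v DMSO vehicle. Fixed in 20% TCA, stained with 0.4% SRB, and OD read at 570 nm. IC50 from sigmoidal dose-response fit of survival fraction (treated/control OD).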

FaDu [4] = assay: Cytotoxicity against human FaDu cells by SRB assay; type: functional, cell-based; in short: as §2
SK-BR-3 = assay: Anticancer activity against human SK-BR-3 cells assessed as growth inhibition at 100 microg/mL by SRB assay relative to control; type: functional; conditions: read-out: GI; in short: as §1
NCI-H460 = assay: Anticancer activity against human NCI-H460 cells assessed as growth inhibition at 100 microg/mL by SRB assay relative to control; type: functional; conditions: read-out: GI; in short: as §1
A549 = assay: Anticancer activity against human A549 cells assessed as growth inhibition at 100 microg/mL by SRB assay relative to control; type: functional; conditions: read-out: GI; in short: as §1
HCT-116 = assay: Anticancer activity against human HCT-116 cells assessed as growth inhibition at 100 microg/mL by SRB assay relative to control; type: functional; conditions: read-out: GI; in short: as §1
Huh-7 = assay: Anticancer activity against human Huh-7 cells assessed as growth inhibition at 100 microg/mL by SRB assay relative to control; type: functional; conditions: read-out: GI; in short: as §1
A-375 = assay: Anticancer activity against human A-375 cells assessed as growth inhibition at 100 microg/mL by SRB assay relative to control; type: functional; conditions: read-out: GI; in short: as §1
HeLa = assay: Anticancer activity against human HeLa cells assessed as growth inhibition at 100 microg/mL by SRB assay relative to control; type: functional; conditions: read-out: GI; in short: as §1
HNO 97 cell line [5] = assay: Cytotoxicity against human HNO97 cells by SRB assay; type: functional, cell-based; in short: as §2
MDA-MB-468 [6] = assay: Anticancer activity against human MDA-MB-468 cells assessed as growth inhibition at 100 microg/mL by SRB assay relative to control; type: functional; conditions: read-out: GI; in short: as §1
HNO 97 cell line [7] = assay: Anticancer activity against human HNO97 cells assessed as growth inhibition at 100 microg/mL by SRB assay relative to control; type: functional; conditions: read-out: GI; in short: as §1
[8] = target: T1, Poly [ADP-ribose] polymerase 1 (Homo sapiens, UniProt P09874); assay: Inhibition of human PARP-1 in MDA-MB-231 cells assessed as accumulation of cleaved PARP-1 by immunoblot analysis; type: cell-based
In short: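 Drug-treated cells lysed and protein measured by BCA. Lysate (30 µg) separated by SDS-PAGE and transferred to PVDF. Probed with anti-PARP1 primary antibody (1:1000), then HRP-conjugated secondary (1:10,000), with alpha-tubulin as loading probe. Detected by ECL. Blots representative of at least three independent experiments.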

[9] = target: T1, Poly [ADP-ribose] polymerase 1; assay: Inhibition of PARP1 (unknown origin) by ELISA
HNO 97 cell line [10] = assay: Induction of cell cycle arrest in human HNO97 cells assessed as cell population at G2-M phase by flow cytometry (reference value: 2.42%); type: functional
HNO 97 cell line [11] = assay: Induction of cell cycle arrest in human HNO97 cells assessed as cell population at G0-G1 phase by flow cytometry (reference value: 63.31%); type: functional
HNO 97 cell line [12] = assay: Induction of apoptosis in human HNO97 cells assessed as measuring fold decrease in Bcl-2 protein expression level by sandwiched immunoassay relative to control; type: functional
In short: (§3)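 Sandwich ELISA on antibody-precoated wells. Sample incubated 1 h at 37 °C, then biotin-conjugated detection antibody 1 h at 37 °C, then avidin-HRP 30 min at 37 °C, with washes between steps. TMB substrate 10–20 min at 37 °C in the dark, stopped with sulphuric acid, read at 450 nm. Duplicate readings, zero-standard subtracted, quantified against a 7-point standard curve.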

HNO 97 cell line [13] = assay: Induction of cell cycle arrest in human HNO97 cells assessed as cell population at S phase by flow cytometry (reference value: 34.27%); type: functional
HNO 97 cell line [14] = assay: Induction of apoptosis in human HNO97 cells assessed as measuring fold increase in p53 protein expression level by sandwiched immunoassay relative to control; type: functional; in short: as §3
HNO 97 cell line [15] = assay: Induction of apoptosis in human HNO97 cells assessed as measuring fold increase in caspase-3 protein expression level by sandwiched immunoassay relative to control; type: functional; in short: as §3
HNO 97 cell line [16] = assay: Induction of apoptosis in human HNO97 cells assessed as measuring fold increase in caspase-6 protein expression level by sandwiched immunoassay relative to control; type: functional; in short: as §3
HNO 97 cell line [17] = assay: Induction of apoptosis in human HNO97 cells assessed as measuring fold increase in Bax protein expression level by sandwiched immunoassay relative to control; type: functional; in short: as §3
HNO 97 cell line [18] = assay: Induction of apoptosis in human HNO97 cells assessed as measuring fold decrease in CK 18 protein expression level by sandwiched immunoassay relative to control; type: functional; in short: as §3

T1 sequence (P09874 whole entry): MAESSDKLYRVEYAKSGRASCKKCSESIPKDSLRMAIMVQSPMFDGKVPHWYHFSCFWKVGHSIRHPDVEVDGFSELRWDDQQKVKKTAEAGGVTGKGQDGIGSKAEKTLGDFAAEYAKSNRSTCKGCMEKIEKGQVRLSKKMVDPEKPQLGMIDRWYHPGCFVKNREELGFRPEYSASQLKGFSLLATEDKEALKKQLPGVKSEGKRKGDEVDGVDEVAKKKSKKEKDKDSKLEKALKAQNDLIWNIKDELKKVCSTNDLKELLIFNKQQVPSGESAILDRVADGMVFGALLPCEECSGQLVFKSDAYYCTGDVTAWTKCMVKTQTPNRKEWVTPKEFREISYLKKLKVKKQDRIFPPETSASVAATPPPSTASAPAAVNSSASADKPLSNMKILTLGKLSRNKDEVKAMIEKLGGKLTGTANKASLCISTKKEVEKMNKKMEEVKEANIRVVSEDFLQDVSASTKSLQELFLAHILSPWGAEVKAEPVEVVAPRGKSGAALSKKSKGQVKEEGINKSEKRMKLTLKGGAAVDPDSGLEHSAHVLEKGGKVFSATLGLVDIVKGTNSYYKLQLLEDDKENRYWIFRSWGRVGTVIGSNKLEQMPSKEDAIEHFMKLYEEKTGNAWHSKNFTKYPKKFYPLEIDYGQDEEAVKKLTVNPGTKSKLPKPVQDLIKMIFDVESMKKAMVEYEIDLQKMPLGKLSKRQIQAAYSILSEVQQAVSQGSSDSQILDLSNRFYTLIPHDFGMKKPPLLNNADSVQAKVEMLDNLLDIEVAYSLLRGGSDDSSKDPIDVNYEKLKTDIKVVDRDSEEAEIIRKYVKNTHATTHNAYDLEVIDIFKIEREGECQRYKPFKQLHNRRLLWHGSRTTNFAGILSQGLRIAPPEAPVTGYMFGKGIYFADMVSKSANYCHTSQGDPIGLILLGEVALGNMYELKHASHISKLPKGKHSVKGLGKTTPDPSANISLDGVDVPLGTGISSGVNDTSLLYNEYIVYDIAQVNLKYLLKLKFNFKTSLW

Compound | inhibition at 100 microg/mL [1] | inhibition of growth at 100 µg/mL (MCF7) | inhibition of growth at 100 µg/mL (FaDu [2]) | Activity (MDA-MB-231) | IC50 (MDA-MB-468 [3]) | IC50 (FaDu [4]) | inhibition of growth at 100 µg/mL (SK-BR-3) | inhibition of growth at 100 µg/mL (NCI-H460) | inhibition of growth at 100 µg/mL (A549) | inhibition of growth at 100 µg/mL (HCT-116) | inhibition of growth at 100 µg/mL (Huh-7) | inhibition of growth at 100 µg/mL (A-375) | inhibition of growth at 100 µg/mL (HeLa) | IC50 (HNO 97 cell line [5]) | inhibition of growth at 100 µg/mL (MDA-MB-468 [6]) | inhibition of growth at 100 µg/mL (HNO 97 cell line [7]) | IC50 [9] | further results
O=C(/C=C/c1ccc(Oc2ccc(Cl)nn2)cc1)c1ccccc1 | 52.2% | 63% | 80.9% | Active | 26.4 µM | 17.8 µM | 70.5% | 55.9% | 66.4% | 39% | 74.8% | 29.3% | 51% | 16.9 µM | 90.5% | 85.3% |  | 
CC(=O)Nc1ccc(C(=O)/C=C/c2ccc(Oc3ccc(Cl)nn3)cc2)cc1 | 70.2% | 75% | 86.5% | Active | 81.5 µM | 30.6 µM | 71.3% | 63.3% | 69.3% | 54.5% | 77.5% | 71.7% | 62.9% | 21.6 µM | 89.7% | 85.5% |  | inhibition [8]: Active
COc1cc(O)ccc1C(=O)/C=C/c1ccc(O)cc1 |  |  |  |  |  |  |  |  |  |  |  |  |  |  |  |  | 1.92 µM | 
O=C(/C=C/c1ccc(Oc2ccc(Cl)nn2)cc1)c1ccc(OCc2ccc(Cl)cc2Cl)cc1 | 50.7% | 54.4% | 81.6% | Active | 21.5 µM | 60.6 µM | 60.9% | 52.4% | 65% | 75.1% | 67.8% | 70.5% | 55% | 11.1 µM | 84.2% | 83.3% |  | Activity (HNO 97 cell line [10]): 8.57%; Activity (HNO 97 cell line [11]): 66.3%; fold change (FC) (HNO 97 cell line [12]): 0.66; Activity (HNO 97 cell line [13]): 25.13%; fold change (FC) (HNO 97 cell line [14]): 5.75; fold change (FC) (HNO 97 cell line [15]): 8.7; fold change (FC) (HNO 97 cell line [16]): 9.79; fold change (FC) (HNO 97 cell line [17]): 11.54; fold change (FC) (HNO 97 cell line [18]): 0.5
COC1CCN(C(=O)c2cc(Cc3n[nH]c(=O)c4ccccc34)ccc2F)CC1 [AZD2461] |  |  |  |  |  |  |  |  |  |  |  |  |  |  |  |  | 0.002 µM | 
CC(=O)Nc1cccc(C(=O)/C=C/c2ccc(Oc3ccc(Cl)nn3)cc2)c1 | 70% | 68.7% | 66.3% | Active | 30.1 µM |  | 55.5% | 69.6% | 71.5% | 77.8% | 70.8% | 73% | 73.9% | 13 µM | 91.1% | 83.7% |  | fold change (FC) (HNO 97 cell line [12]): 0.65; fold change (FC) (HNO 97 cell line [14]): 7.01; fold change (FC) (HNO 97 cell line [15]): 9.44; fold change (FC) (HNO 97 cell line [16]): 10.49; fold change (FC) (HNO 97 cell line [17]): 18.26; inhibition [8]: Active; fold change (FC) (HNO 97 cell line [18]): 0.43
Nc1ccc(C(=O)/C=C/c2ccc(Oc3ccc(Cl)nn3)cc2)cc1 | 68.1% | 67.9% | 86.7% | Active | 11.4 µM | 27 µM | 77.5% | 61.3% | 66.5% | 66.9% | 73.9% | 56.1% | 82.3% | 12.2 µM | 95% | 89.1% |  | Activity (HNO 97 cell line [10]): 1.05%; Activity (HNO 97 cell line [11]): 83.28%; fold change (FC) (HNO 97 cell line [12]): 0.59; Activity (HNO 97 cell line [13]): 15.66%; fold change (FC) (HNO 97 cell line [14]): 3.9; fold change (FC) (HNO 97 cell line [15]): 7.55; fold change (FC) (HNO 97 cell line [16]): 9.76; fold change (FC) (HNO 97 cell line [17]): 14.9; inhibition [8]: Active; fold change (FC) (HNO 97 cell line [18]): 0.54
COc1cccc2c1C(=O)c1c(O)c3c(c(O)c1C2=O)C[C@@](O)(C(=O)CO)C[C@@H]3O[C@H]1C[C@H](N)[C@H](O)[C@H](C)O1 [DOXORUBICIN] | 52.9% | 75.6% | 84.5% |  | 6.8 µM | 14 µM | 71.1% | 75.5% | 66.7% | 82.9% | 69.6% | 84% | 73% | 7 µM | 94% | 84.5% |  | 
Cc1ccc(C(=O)/C=C/c2ccc(Oc3ccc(Cl)nn3)cc2)cc1 | 67.8% | 72.4% | 80.2% | Active | 74.1 µM | 120 µM | 70.6% | 72.4% | 74.1% | 78.5% | 75.4% | 69.1% | 72.4% | 15.7 µM | 88% | 84.8% |  | 
CC1(COc2ccc(/C=C3/SC(O)=NC3=O)cc2)CCCCC1 |  |  |  |  |  |  |  |  |  |  |  |  |  |  |  |  | 25 µM | 
O=c1[nH]nc2c3c(cccc13)Oc1ccc(CN3CCC(O)CC3)cc1-2 [E-7016] |  |  |  |  |  |  |  |  |  |  |  |  |  |  |  |  | 3 µM | 
O=C(/C=C/c1ccc(Oc2ccc(Cl)nn2)cc1)c1ccc(O)cc1 | 61% | 68.5% | 85% |  | 116 µM | 122 µM | 68.2% | 68.3% | 73.8% | 76.4% | 72% | 59.2% | 73.2% | 31.2 µM | 79.2% | 79.3% |  | 
